This note sets out measurements from ChEMBL document CHEMBL4004786, “Nanomolar Antimalarial Agents against Chloroquine-Resistant Plasmodium falciparum from Medicinal Plants and Their Structure-Activity Relationships” (J Nat Prod, 2017).

One series deals with WI-38. The series is described as follows: Cytotoxicity against human WI38 cells after 24 hrs by resazurin assay. The note with it: WI-38, 24 h. For orientation: Alamar Blue is a resazurin reagent that responds to reducing activity.
Series [1] can be described thus: Selectivity index, ratio of IC50 for human WI38 cells to IC50 for chloroquine-resistant Plasmodium falciparum Dd2. The class given is toxicity. To be noted: read-out: Ratio IC50.
Another series has as its system Plasmodium falciparum. As to the kind of experiment: Antimalarial activity against chloroquine-resistant Plasmodium falciparum Dd2 assessed as parasite growth inhibition after 72 hrs by SYBR Green 1 assay. The class given is functional. The note with it: Dd2, 72 h. A digest of the protocol: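 Viability was read by SYBR Green I DNA quantitation and normalized to DMSO-treated untreated controls. IC50 came from nonlinear regression, averaging at least three independent experiments run in triplicate, with standard deviations.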

Molecules are shown by their SMILES.

As a reminder, the IC50 is the concentration that inhibits the measured activity by half.

For the molecule `C/C=C(\C)C(=O)OC[C@]1(O)[C@H]2C[C@H]2[C@]2(C)[C@@H]3CC4=C5[C@H](/C(=C(/C)C(=O)OC)C(=O)[C@H](O)[C@@]5(C)[C@@H]5C[C@H]45)[C@@]34OC(=O)C(COC(C)=O)=C4C[C@@H]12`, the IC50 with WI-38 was found to be 160 nM; in the series on Plasmodium falciparum it was 13 nM. For the same molecule, in series [1], the selectivity ratio was found to be 12.
On to `COC(=O)CCC(=O)OCC1=C2C[C@H]3[C@](O)(COC(=O)/C=C(\C)CO)[C@H]4C[C@H]4[C@]3(C)[C@@H]3CC4=C5[C@H](/C(=C(\C)C(=O)OC)C(=O)[C@H](O)[C@@]5(C)[C@@H]5C[C@H]45)[C@]23OC1=O`, for which the IC50 with WI-38 was 5390 nM; in the series on Plasmodium falciparum it was 1.1 nM. The selectivity ratio in series [1] worked out at 4900.
For the molecule `C/C=C(\C)C(=O)OC[C@]1(O)[C@H]2CC3=C(CO)C(=O)O[C@@]34[C@@H]3C5=C(C[C@H]4[C@@]2(C)[C@@H]2C[C@@H]21)[C@H]1C[C@H]1[C@]5(C)[C@@H](O)C(=O)/C3=C(\C)C(=O)OC`, the figures for the half-maximal inhibitory concentration (IC50) with WI-38 and in the series on Plasmodium falciparum were 770 nM and 21 nM, respectively. Further, the selectivity ratio in series [1] turned out to be 37.
As to `COC(=O)/C(C)=C1\C(=O)[C@H](O)[C@]2(C)C3=C(C[C@@H]4[C@]5(OC(=O)C(C)=C5C[C@H]5[C@](O)(COC(=O)/C=C(\C)CO)[C@H]6C[C@H]6[C@]45C)[C@H]31)[C@H]1C[C@H]12`, the IC50 with WI-38 stood at 4450 nM; with Plasmodium falciparum, 96 nM. The selectivity ratio in series [1] is 46.
With `COC(=O)/C(C)=C1\C(=O)[C@H](O)[C@]2(C)C3=C(C[C@@H]4[C@]5(OC(=O)C(COC(=O)C[C@H](O)C(=O)OC)=C5C[C@H]5[C@](O)(COC(=O)/C(C)=C/CO)[C@H]6C[C@H]6[C@]45C)[C@H]31)[C@H]1C[C@H]12`, the IC50 came out at 4040 nM in the series with WI-38 and 7.2 nM with Plasmodium falciparum. Besides, in series [1], the selectivity ratio is 561.
As to `COC(=O)/C(C)=C1\C(=O)[C@H](O)[C@]2(C)C3=C(C[C@@H]4[C@]5(OC(=O)C(CO)=C5C[C@H]5[C@](O)(COC(C)=O)[C@H]6C[C@H]6[C@]45C)[C@H]31)[C@H]1C[C@H]12`, the IC50 was determined as 10000 nM in the series with WI-38 and 100 nM in the series on Plasmodium falciparum. Moreover, the selectivity ratio in series [1] turned out to be 100.
For `COC(=O)CCC(=O)OC/C(C)=C/C(=O)OC[C@]1(O)[C@H]2C[C@H]2[C@]2(C)[C@@H]3CC4=C5[C@H](/C(=C(\C)C(=O)OC)C(=O)[C@H](O)[C@@]5(C)[C@@H]5C[C@H]45)[C@@]34OC(=O)C(CO)=C4C[C@@H]12`, in that order: 3090 nM, 19 nM and 163.
In the case of `COC(=O)/C(C)=C1/C(=O)[C@H](O)[C@]2(C)C3=C(C[C@@H]4[C@]5(OC(=O)C6=C5C[C@H]5[C@](O)(COC(=O)/C=C(\C)COC(=O)CCC(=O)OC6)[C@H]6C[C@H]6[C@]45C)[C@H]31)[C@H]1C[C@H]12`, the IC50 in the series on WI-38 turned out to be 1240 nM; with Plasmodium falciparum it was 46 nM. For the same molecule, the selectivity ratio in series [1] worked out at 27.
As to `C=C1C(=O)O[C@]23C4=C5C(=O)[C@H](O)[C@]6(C)C4=C(C[C@H]2[C@]2(C)C(C[C@]13[C@]5(C)C(=O)OC)[C@](O)(COC(=O)/C(C)=C/COC(=O)CCC(=O)OC)[C@H]1C[C@H]12)[C@H]1C[C@H]16` (stereo partly specified), the IC50 in the series on WI-38 is 15500 nM; in the series on Plasmodium falciparum, 99 nM. Further, the selectivity ratio in series [1] came to 157.
Regarding `COC(=O)CCC(=O)OC/C(C)=C/C(=O)OC[C@]1(O)[C@H]2C[C@H]2[C@]2(C)[C@@H]3C[C@@]4(OO)C5=C(/C(=C(\C)C(=O)OC)C(=O)[C@H](O)[C@@]5(C)[C@@H]5C[C@@H]54)[C@@]34OC(=O)C(CO)=C4C[C@@H]12`, the concentration for half-maximal inhibition (IC50) with WI-38 is 530 nM; in the series with Plasmodium falciparum it was 30 nM. The selectivity ratio in series [1] turned out to be 18.
The matching figures for `COC(=O)/C(C)=C1\C(=O)[C@H](O)[C@]2(C)C3=C(C[C@@H]4[C@]5(OC(=O)C6=C5C[C@H]5[C@](O)(COC(=O)/C(C)=C/COC(=O)CCC(=O)OC6)[C@H]6C[C@H]6[C@]45C)[C@H]31)[C@H]1C[C@H]12` [SHIZUKAOL B]: 16700 nM, 27 nM and 619.
On to `COC(=O)/C(C)=C1\C(=O)[C@H](O)[C@]2(C)C3=C(C[C@@H]4[C@]5(OC(=O)C6=C5C[C@H]5[C@](O)(COC(=O)/C=C(\C)COC(=O)CCC(=O)OC6)[C@H]6C[C@H]6[C@]45C)[C@H]31)[C@H]1C[C@H]12` [SHIZUKAOL F], for which the figures for the IC50 in the series with WI-38 and in the series on Plasmodium falciparum were 230 nM and 11 nM, respectively. The selectivity ratio in series [1] is 21.
